Experimental findings from ChEMBL document CHEMBL1151747, “Orally bioavailable isothioureas block function of the chemokine receptor CXCR4 in vitro and in vivo” (J Med Chem, 2008) are described below.

Series [1] concerns the target C-X-C chemokine receptor type 4 (Rattus norvegicus, UniProt O08565). The series is described as follows: Displacement of [125I]CXCL12 from CXCR4 in rat IR983F cells. Format: cell-based. An outline of the steps:
(§1)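 Scintillation proximity assay. Membranes come from CEM cells (human CXCR4) or IR983F cells (rat CXCR4), prepared by homogenization in 20 mM HEPES, 1 mM EDTA pH 7.4 and stored at -80 °C. Nonspecific binding is defined with 400 nM unlabeled CXCL12. Incubation is 2 h at room temperature with shaking, then scintillation counting.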

The target of series [2] is T1, C-X-C chemokine receptor type 4 (Homo sapiens, UniProt P61073). The series is described as follows: Displacement of [125I]CXCL12 from CXCR4 in human CEM cells. In kind it is cell-based, CCRF-CEM. In short, it runs like this:
as §1

Series [3] has as its target T1, C-X-C chemokine receptor type 4. The series is described as follows: Activity at CXCR4 in human CEM cells assessed as inhibition of CXCL12-induced calcium mobilization. In kind it is functional, cell-based, CCRF-CEM. In short, it runs like this: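 CEM cells are loaded with 4 µM Fluo-4 for 1 h at 37 °C, washed, then preincubated with antagonist for 2 h. Wells are run in quadruplicate on FLIPR.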
A general note: Calcium assays in cells follow changes in intracellular calcium, usually with a dye or a luminescent sensor.

Series [4] relates to Human immunodeficiency virus 1. Description: Antiviral activity against X4-tropic HIV1 3B assessed as inhibition of viral attachment. The note with it: Human immunodeficiency virus 1, 3B. Format: functional, organism-based.
The target in a further series is Cytochrome P450 2C9 (Homo sapiens, UniProt P11712). The series is described as follows: Inhibition of CYP2C9. In kind it is ADME.
Series [5] can be described thus: Solubility in pH 1.0 buffer. Format: physicochemical.
Series [6] in a line: Tmax in Lewis rat at 10 mg/kg, po. Format: ADME, organism-based. The note with it: in vivo. Details: dose 10 mg/kg, route oral.
Another series addresses Cytochrome P450 3A4 (Homo sapiens, UniProt P08684). Description: Inhibition of CYP3A4. In kind it is ADME.
Series [7] is described as follows: Intrinsic clearance in rat liver microsomes. In kind it is ADME, Microsome. In short, it runs like this: (§2)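 Compound is incubated with human or rat liver microsomes; intrinsic clearance is given in µL min-1 mg-1.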
Series [8] in a line: Distribution coefficient, log D of the compound. Format: physicochemical. The note with it: octanol/water.
Another series addresses T2, Cytochrome P450 1A2 (Homo sapiens, UniProt P05177).
T2 sequence (P05177 whole entry): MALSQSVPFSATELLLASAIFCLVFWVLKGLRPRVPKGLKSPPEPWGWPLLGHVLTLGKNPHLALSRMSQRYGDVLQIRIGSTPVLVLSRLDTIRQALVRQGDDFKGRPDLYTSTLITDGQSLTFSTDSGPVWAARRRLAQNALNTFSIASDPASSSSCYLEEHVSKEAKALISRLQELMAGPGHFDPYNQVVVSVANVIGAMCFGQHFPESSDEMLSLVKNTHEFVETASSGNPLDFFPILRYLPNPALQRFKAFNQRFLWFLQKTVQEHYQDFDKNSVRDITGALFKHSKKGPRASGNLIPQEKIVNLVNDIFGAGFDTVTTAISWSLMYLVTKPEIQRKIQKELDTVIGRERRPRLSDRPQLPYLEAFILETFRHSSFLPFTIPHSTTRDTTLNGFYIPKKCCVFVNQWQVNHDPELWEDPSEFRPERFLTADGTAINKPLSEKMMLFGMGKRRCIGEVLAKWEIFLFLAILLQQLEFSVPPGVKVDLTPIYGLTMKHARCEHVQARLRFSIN
Description: Inhibition of CYP1A2. Format: ADME.

Series [9] in a line: Fraction unbound in rat serum. In kind it is ADME, cell-free.
Series [10] in a line: Fraction unbound in human serum. In kind it is ADME, cell-free.
Series [11] can be described thus: Partition coefficient, log P of the compound. In kind it is physicochemical. Conditions: octanol/water.
Series [12] can be described thus: Dissociation constant, pKa of the compound. Format: physicochemical.
Series [13] can be described thus: Oral bioavailability in Lewis rat at 10 mg/kg. Format: ADME, organism-based. Conditions: in vivo.
Series [14] in a line: Solubility in pH 6.8 buffer. In kind it is physicochemical.
In a further series the target is Cytochrome P450 2C19 (Homo sapiens, UniProt P33261). Description: Inhibition of CYP2C19. In kind it is ADME.
The target in another series is Cytochrome P450 2D6 (Homo sapiens, UniProt P10635). The series is described as follows: Inhibition of CYP2D6. In kind it is ADME.
The nature of series [15]: Half life in Lewis rat at 10 mg/kg, po. Format: ADME, organism-based. Details: dose 10 mg/kg, route oral. The note with it: in vivo.
A short description of series [16]: Intrinsic clearance in human liver microsomes. In kind it is ADME, Microsome. An outline of the steps:
as §2
On the technique in general: Liver microsomes are a subcellular fraction often used to study metabolism.

T1 sequence (P61073 whole entry): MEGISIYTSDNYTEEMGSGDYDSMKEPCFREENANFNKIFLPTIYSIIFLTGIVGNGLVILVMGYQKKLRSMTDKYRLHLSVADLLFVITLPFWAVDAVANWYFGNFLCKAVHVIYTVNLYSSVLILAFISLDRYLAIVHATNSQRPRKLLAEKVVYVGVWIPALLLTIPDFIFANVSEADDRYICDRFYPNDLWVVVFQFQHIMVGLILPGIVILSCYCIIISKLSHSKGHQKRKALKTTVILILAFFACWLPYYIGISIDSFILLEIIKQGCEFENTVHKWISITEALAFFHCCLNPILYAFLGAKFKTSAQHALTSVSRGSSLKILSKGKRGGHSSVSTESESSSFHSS
C-X-C chemokine receptor type 4 (Rattus norvegicus, UniProt O08565), sequence (O08565 whole entry): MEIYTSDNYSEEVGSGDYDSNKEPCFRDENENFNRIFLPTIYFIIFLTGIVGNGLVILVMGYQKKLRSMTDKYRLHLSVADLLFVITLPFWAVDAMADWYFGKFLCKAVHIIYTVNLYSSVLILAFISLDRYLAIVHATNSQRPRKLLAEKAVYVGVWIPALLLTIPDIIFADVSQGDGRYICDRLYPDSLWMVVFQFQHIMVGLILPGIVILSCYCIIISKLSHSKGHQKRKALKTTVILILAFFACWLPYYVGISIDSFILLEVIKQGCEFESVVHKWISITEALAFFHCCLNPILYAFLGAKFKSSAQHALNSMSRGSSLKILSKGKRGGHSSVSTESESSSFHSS
Cytochrome P450 2D6, sequence (P10635 whole entry): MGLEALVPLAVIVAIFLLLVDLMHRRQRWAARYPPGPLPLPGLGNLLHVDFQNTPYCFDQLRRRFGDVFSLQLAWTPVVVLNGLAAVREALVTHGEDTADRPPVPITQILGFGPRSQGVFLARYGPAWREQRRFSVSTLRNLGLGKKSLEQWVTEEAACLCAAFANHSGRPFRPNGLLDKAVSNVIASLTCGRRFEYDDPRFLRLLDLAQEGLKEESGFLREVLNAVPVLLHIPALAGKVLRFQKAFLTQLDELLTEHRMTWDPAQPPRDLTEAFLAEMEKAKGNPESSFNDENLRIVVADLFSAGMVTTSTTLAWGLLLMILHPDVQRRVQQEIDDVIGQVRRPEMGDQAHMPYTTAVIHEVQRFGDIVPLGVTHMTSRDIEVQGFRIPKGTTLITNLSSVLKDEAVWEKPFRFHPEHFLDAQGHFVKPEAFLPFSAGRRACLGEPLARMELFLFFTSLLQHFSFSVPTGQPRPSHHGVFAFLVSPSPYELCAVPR
Cytochrome P450 3A4, sequence (P08684 whole entry): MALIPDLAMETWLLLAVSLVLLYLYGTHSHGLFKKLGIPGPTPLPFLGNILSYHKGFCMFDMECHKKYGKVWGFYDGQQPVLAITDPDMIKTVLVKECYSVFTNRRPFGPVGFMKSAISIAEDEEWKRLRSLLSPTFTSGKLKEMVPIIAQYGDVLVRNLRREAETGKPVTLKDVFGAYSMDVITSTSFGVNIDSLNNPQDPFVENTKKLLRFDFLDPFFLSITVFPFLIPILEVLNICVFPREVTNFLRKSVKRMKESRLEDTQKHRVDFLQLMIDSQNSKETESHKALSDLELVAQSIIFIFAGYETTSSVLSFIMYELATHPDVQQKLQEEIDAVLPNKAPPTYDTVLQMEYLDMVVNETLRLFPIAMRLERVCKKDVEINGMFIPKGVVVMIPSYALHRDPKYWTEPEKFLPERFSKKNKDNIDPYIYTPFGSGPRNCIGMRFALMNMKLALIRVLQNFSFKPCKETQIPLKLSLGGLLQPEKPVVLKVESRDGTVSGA
Cytochrome P450 2C19, sequence (P33261 whole entry): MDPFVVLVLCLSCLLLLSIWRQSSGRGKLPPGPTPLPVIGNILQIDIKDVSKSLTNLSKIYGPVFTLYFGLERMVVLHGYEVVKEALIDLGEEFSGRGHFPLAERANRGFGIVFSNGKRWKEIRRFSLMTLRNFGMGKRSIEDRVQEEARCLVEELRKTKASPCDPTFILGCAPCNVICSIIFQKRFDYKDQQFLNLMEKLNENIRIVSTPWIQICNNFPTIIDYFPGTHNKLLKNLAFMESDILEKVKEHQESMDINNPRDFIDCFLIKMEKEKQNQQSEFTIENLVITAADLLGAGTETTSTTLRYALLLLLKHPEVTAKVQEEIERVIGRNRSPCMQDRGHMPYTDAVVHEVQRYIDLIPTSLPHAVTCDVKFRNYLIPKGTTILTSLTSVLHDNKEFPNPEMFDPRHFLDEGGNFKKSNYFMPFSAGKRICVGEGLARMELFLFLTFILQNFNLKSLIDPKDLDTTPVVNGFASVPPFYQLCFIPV
Cytochrome P450 2C9, sequence (P11712 whole entry): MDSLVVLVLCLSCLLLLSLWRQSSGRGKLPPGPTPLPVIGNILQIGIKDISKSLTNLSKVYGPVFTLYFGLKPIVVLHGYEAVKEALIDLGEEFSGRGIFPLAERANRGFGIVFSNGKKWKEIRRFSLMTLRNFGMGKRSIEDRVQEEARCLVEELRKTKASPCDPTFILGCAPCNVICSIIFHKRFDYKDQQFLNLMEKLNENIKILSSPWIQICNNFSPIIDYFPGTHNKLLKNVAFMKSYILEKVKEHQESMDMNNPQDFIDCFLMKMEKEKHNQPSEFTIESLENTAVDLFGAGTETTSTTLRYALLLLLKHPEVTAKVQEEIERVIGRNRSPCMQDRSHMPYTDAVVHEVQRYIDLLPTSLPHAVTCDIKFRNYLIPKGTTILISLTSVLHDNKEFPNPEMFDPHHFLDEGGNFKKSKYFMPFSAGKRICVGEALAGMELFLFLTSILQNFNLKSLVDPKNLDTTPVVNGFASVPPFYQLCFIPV

The term IC50 denotes the midpoint of a concentration-inhibition curve. Take `NC(N)=NCCC[C@@H]1NC(=O)[C@H](CCCN=C(N)N)NC(=O)[C@@H](Cc2ccc(O)cc2)NC(=O)CNC(=O)[C@H](c2ccc3ccccc3c2)NC1=O`: the IC50 was 1440 nM in series [1] and 109 nM in series [2].
Broadly, the IC90 is the point of the concentration-response curve where the effect stands at 90%. Consider `C1=C(CSC(=NC2CCCCC2)NC2CCCC2)N2CCN=C2S1`, for which the IC50 in series [3] turned out to be 173 nM; in [2], 372 nM; in series [4], 470 nM. Besides, the concentration for an effect of 90% (IC90) in series [4] was > 100000 nM.
Consider `CCCCCCNC(=NC1CCCCC1)SCC1=CSC2=NCCN12`, for which the half-inhibitory concentration (IC50) in [3] is 75 nM; in series [2], 855 nM.
Consider `C1=C(CSC(=NC2CCCCC2)NC2C3CC4CC(C3)CC2C4)N2CCN=C2S1` (stereo unspecified), for which the IC50 in [3] stood at 13 nM; in series [2], 81 nM.
As for `CC1(C)CN2C(CS/C(=N\C3CCCCCC3)NC3CCCCCC3)=CSC2=N1`, the figures for the half-maximal inhibitory concentration (IC50) in series [3], in series [2] and in [4] were 2.1 nM, 8.8 nM and 10 nM, respectively. The IC90 in [4] was 130 nM.
Taken in the same sequence, the figures for `CN(/C(=N/C1CCCCC1)SCC1=CSC2=NCCN12)C1CCCCC1` were 931 nM, 3380 nM, > 100000 nM and > 100000 nM.
Take `C/N=c1/scc(CS/C(=N\C2CCCCC2)NC2CCCCC2)n1C`: the concentration for half-maximal inhibition (IC50) in [3] was 9130 nM; in series [2], > 10000 nM.
In the case of `C1=C(CS/C(=N\C2CCCCC2)NC2CCCCCCC2)N2CCN=C2S1`, the IC50 in [3] is 8 nM; in [2], 28 nM.
As to `C1=C(CS/C(=N\C2CCCCC2)NC2CCCCC2)N2CCCN=C2S1`, the concentration for half-maximal inhibition (IC50) came out at 57 nM in series [3] and 185 nM in series [2].
In the case of `C1=C(CSC(=NC2CCCCC2)NC2CCCCCC2)N2CCN=C2S1`, the IC50 came out at 6.6 nM in [3], 28 nM in series [2] and 40 nM in [4]. In series [4], the IC90 turned out to be 1140 nM.
For orientation: solubility means the dissolved amount per volume that the medium holds. Read a high solubility as a readily soluble substance. The Tmax is the time from dosing to the highest level. What is called microsomal CLint is the rate of metabolic loss divided by the concentration. Lower therefore signals slow turnover. The term logD denotes lipophilicity at a set pH, counting ionised and neutral species. Read a low logD as a more hydrophilic compound. For orientation: fraction unbound means the share of the substance not bound to proteins or other matrix. A higher fraction unbound goes with much free substance. A word on the logP: it is a log measure of how a compound divides between an organic and an aqueous phase. Usually pKa stands for the negative logarithm of the acid dissociation constant. Read a high pKa as a weaker acid or stronger base. The term bioavailability denotes the share of a dose that reaches the circulation, judged against a reference dose that is usually intravenous. The low end stands for little systemic uptake, the high end for much systemic uptake. In general, half-life refers to the time needed for the level to fall by half in the phase considered. The low end stands for rapid decline, the high end for slow decline. For `CC1(C)CN2C(CS/C(=N\C3CCCCC3)NC3CCCCC3)=CSC2=N1`, the half-inhibitory concentration (IC50) against Cytochrome P450 2C9 was > 10000 nM; on Cytochrome P450 3A4 it was > 10000 nM; at Cytochrome P450 1A2 it was > 10000 nM; in series [1], 11 nM; in series [4], 7 nM; against Cytochrome P450 2C19, 5200 nM. The IC50 against Cytochrome P450 2D6 came to 400 nM. The solubility in series [5] and in series [14] was > 5000 µg/mL throughout. Also, in [6], the time to peak (Tmax) turned out to be 0.5 h. The microsomal CLint in series [7] stood at 342 µL/min/mg; in series [16], 149 µL/min/mg. Further, the logD in series [8] was 1.2. Further, the fraction unbound in series [9] worked out at 0.46; in series [10], 0.2. Further, the lipophilicity (logP) in series [11] turned out to be 4.5. The compound also had a pKa in series [12] of 8. In series [13], the bioavailability was determined as 32%. The IC90 in series [4] was 100 nM. Besides, the half-life in series [15] is 7.6 h.
On to `c1ccc2c(c1)nc1scc(CS/C(=N\C3CCCCC3)NC3CCCCC3)n12`, for which the figures for the half-maximal inhibitory concentration (IC50) in series [3] and in series [2] were 8120 nM and > 10000 nM, respectively.
For `C1=C(CS/C(=N\C2CCCCC2)Nc2ccccc2)N2CCN=C2S1`, in that order: 5270 nM and > 10000 nM.
`c1cc(CN2CCCNCCNCCCNCC2)ccc1CN1CCCNCCNCCCNCC1` [PLERIXAFOR]: in [4], the IC50 stood at 3 nM and the 90% effect concentration (IC90) is 50 nM.
In the case of `C1=C(CS/C(=N\C2CCCC2)NC2CCCC2)N2CCN=C2S1`, the IC50 in series [3] came to 493 nM; in series [2] it was 3830 nM.
Turning to `c1ccc(CNC(=NC2CCCCC2)SCC2CSC3=NCCN32)cc1` (stereo unspecified), the IC50 stood at 2220 nM in series [3] and 10000 nM in series [2].
Take `C1=C(CS/C(=N\C2CCCCCCC2)NC2CCCCCCC2)N2CCN=C2S1`: the results for the IC50 in [3] and in series [2] were 5.3 nM and 27 nM, respectively.
Regarding `CC(C)/N=C(/NC(C)C)SCC1=CSC2=NCCN12`, the 50% inhibitory concentration (IC50) in [2] was > 10000 nM.
For `CC(C)(C)C1CCC(NC(=NC2CCCCC2)SCC2=CSC3=NCCN23)CC1` (stereo unspecified), the IC50 in [3] amounted to 437 nM; in series [2], 1530 nM.
For the compound `C1=C(CS/C(=N\C2CCCCCC2)NC2CCCCCC2)N2CCN=C2S1`, the IC50 came out at 3.1 nM in series [3], 25 nM in series [2] and 50 nM in series [4]. Also, in series [4], the IC90 amounted to 820 nM.
For `c1ccc(CS/C(=N\C2CCCCC2)NC2CCCCC2)cc1`, the IC50 in [3] and in [2] was > 10000 nM in each case.
On to `C1=C(CS/C(=N\C2CCCCC2)NC23CC4CC(CC(C4)C2)C3)N2CCN=C2S1`, for which the IC50 in series [3] came to 304 nM; in [2], 1870 nM.
